Results reported in ChEMBL document CHEMBL3112425, “Design, synthesis, and structure-activity relationship studies of a potent PACE4 inhibitor” (J Med Chem, 2014).
pIC50, pKi: −log10 of the molar value. Square brackets hold non-standard residues; d marks the D form. Peptide text beside a SMILES is read from it. * marks the point of attachment. Phe(4-guanidino) = N=C(N)Nc1ccc(C[C@H](N)C(=O)O)cc1; NH(4-amidinobenzyl) = N=C(N)c1ccc(CN*)cc1; X2 = N=C(N)NCCCN(CC(N)=O)N*; Nle = CCCC[C@H](N)C(=O)O

Tests used:
Furin = Furin (Homo sapiens, UniProt P09958); assay: Inhibition of human recombinant furin expressed in drosophila schneider 2 cells using pyroGlu-Arg-Thr-Lys-Arg-AMC as substrate after 1 hr
Outline: (§1)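 Human enzymes were expressed in Drosophila S2 cells and purified. Fluorogenic pyroGlu-RTKR-AMC was used at fixed concentration with varied inhibitor, 37 °C over 1 h. Buffers: furin, 100 mM Hepes pH 7.5, 1 mM CaCl2, 1 mM β-mercaptoethanol, 1.8 mg/mL BSA; PACE4 and PC7, 20 mM Bis-Tris pH 6.5, 1 mM CaCl2, 1.8 mg/mL BSA; PC2, same buffer at pH 5.7. Ki from IC50 (Cheng–Prusoff), or apparent Ki (Morrison) for tight binders. Triplicate, mean ± SD.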

[1] = target: T1, Proprotein convertase subtilisin/kexin type 6 (Homo sapiens, UniProt P29122); assay: Inhibition of human recombinant PACE4 expressed in drosophila schneider 2 cells using pyroGlu-Arg-Thr-Lys-Arg-AMC as substrate after 1 hr; outline: as §1
T1 sequence (P29122 whole entry): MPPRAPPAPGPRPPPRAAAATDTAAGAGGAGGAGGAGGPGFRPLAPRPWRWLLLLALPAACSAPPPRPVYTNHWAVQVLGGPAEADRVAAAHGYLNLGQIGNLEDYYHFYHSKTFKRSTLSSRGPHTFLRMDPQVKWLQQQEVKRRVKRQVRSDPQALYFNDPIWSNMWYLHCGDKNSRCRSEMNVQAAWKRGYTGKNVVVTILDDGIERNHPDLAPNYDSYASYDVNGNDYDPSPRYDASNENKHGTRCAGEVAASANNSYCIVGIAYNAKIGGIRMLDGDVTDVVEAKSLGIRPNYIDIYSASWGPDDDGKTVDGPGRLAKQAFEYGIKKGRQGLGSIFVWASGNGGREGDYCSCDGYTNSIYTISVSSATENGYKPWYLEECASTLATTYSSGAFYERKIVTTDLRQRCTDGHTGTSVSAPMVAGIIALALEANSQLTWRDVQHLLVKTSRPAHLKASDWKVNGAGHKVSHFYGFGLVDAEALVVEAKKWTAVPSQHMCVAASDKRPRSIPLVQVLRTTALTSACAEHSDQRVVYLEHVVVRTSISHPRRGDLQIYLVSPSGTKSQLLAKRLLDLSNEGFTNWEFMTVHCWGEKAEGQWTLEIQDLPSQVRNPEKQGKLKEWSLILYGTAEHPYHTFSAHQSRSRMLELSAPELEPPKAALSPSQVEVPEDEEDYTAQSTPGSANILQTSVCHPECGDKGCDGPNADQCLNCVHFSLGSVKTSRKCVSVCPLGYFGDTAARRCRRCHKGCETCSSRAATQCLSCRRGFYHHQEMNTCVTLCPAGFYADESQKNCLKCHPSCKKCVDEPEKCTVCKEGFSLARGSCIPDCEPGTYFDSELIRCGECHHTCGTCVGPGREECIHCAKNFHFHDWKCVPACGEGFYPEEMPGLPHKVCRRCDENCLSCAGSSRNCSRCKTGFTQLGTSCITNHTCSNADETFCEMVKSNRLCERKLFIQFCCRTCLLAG

[2] = Acute toxicity in human DU145 cells assessed as cell death/lysis at 100 uM after 4 hrs by LDH assay; type: cell-based, DU-145; settings: read-out: INH
Outline: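 DU145 cells (RPMI 1640, 5% FBS, 37 °C, 5% CO2) plated; 24 h later peptides added at 100 μM. After 4 h, release of lactate dehydrogenase into the medium was quantified enzymatically with a commercial LDH cytotoxicity kit as the measure of acute membrane damage/lysis.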

PC-3 [3] = assay: Cytotoxicity against human PC3 cells up to 350 uM after 72 hrs by MTT assay; type: functional
Outline: (§2)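 Prostate cancer cells were kept in RPMI 1640 at 37 °C, 5% CO2, with 5% FBS for DU145 and 10% FBS for LNCaP and PC3. After 24 h, medium was changed and peptides added at various concentrations, up to 350 μM. Viability was read by MTT after 72 h treatment. IC50 from dose–response curves, triplicate, mean ± SEM.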

LNCaP = assay: Cytotoxicity against human LNCAP cells after 72 hrs by MTT assay; type: functional, cell-based; outline: as §2
DU-145 = assay: Cytotoxicity against human DU145 cells after 72 hrs by MTT assay; type: functional, cell-based; settings: DU-145, 72 h; outline: as §2
[4] = Half life in CD-1 mouse plasma at 0.5 ug/uL by RP-HPLC analysis; type: ADME, cell-free
Outline: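 Peptides at 0.5 μg/μL were incubated at 37 °C in heparinized plasma pooled from mixed-sex CD1 mice. At each time point the reaction was stopped with 1 M guanidinium-HCl, then acetonitrile, and proteins were spun out. Supernatant peptide AUC (RP-HPLC) was compared with non-incubated samples. Half-life came from a one-phase decay fit. Run ≥3 times, duplicate per time point.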

Plasma = assay: Drug degradation in CD-1 mouse plasma at 0.5 ug/uL after 30 mins by MALDI-TOF MS analysis; type: ADME, cell-free; settings: 0.5 h
Outline: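 For fragment mapping, 100 μg peptide was incubated in murine plasma at 37 °C. At each time point, plasma samples were quenched with 3% TFA. Proteins were precipitated with 2 volumes acetonitrile and centrifuged at 17 000g. Supernatants were analyzed by MALDI-TOF MS for C-terminally truncated fragments.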

PC-3 [5] = assay: Cytotoxicity against human PC3 cells after 72 hrs by MTT assay; type: functional, cell-based; settings: PC-3, 72 h; outline: as §2

Chain of Furin (P09958 whole entry): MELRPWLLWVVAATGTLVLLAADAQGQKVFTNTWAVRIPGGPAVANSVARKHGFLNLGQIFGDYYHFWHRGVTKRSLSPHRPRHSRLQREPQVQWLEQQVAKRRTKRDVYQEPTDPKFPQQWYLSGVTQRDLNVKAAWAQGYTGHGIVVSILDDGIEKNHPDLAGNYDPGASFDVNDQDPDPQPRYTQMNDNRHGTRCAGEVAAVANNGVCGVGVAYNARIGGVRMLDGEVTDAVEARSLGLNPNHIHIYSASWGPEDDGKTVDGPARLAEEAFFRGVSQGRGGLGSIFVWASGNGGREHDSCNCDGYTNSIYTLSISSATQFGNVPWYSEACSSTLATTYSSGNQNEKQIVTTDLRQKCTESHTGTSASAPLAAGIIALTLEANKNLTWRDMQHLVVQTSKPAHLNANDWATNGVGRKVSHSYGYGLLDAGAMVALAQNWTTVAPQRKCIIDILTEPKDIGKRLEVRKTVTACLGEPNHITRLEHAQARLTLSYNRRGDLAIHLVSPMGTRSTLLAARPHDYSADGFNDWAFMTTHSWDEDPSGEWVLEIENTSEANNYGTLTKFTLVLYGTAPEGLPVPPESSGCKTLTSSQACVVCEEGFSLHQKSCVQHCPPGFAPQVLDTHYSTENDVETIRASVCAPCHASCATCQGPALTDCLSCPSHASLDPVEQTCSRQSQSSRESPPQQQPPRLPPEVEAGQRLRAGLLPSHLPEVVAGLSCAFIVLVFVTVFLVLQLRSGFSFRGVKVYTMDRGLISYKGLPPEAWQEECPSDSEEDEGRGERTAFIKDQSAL

SMILES	pKi (Furin)	pKi [1]	cytotoxicity at 4 h, 100 µM [2] [%]	inhibition (INH) (PC-3 [3]) [%]	pIC50 (LNCaP)	pIC50 (DU-145)	half-life at 0.5 ug/uL [4] [h]	Stability (Plasma)	pIC50 (PC-3 [5])
CC(=O)N[C@@H](CC(C)C)C(=O)N[C@H](CC(C)C)C(=O)N[C@@H](CC(C)C)C(=O)N[C@@H](CC(C)C)C(=O)N[C@@H](CCCN=C(N)N)C(=O)N[C@H](C(=O)N[C@@H](CCCCN)C(=O)N[C@@H](CCCN=C(N)N)C(N)=O)C(C)C	5.55	6.15	–	–	–	–	–	–	–
CC(=O)N[C@@H](CC(C)C)C(=O)N[C@@H](CC(C)C)C(=O)N[C@@H](CC(C)C)C(=O)N[C@@H](CC(C)C)C(=O)N[C@@H](CCCNC(=N)N)C(=O)N[C@H](C(=O)N[C@@H](CCCCN)C(=O)NN(CCCNC(=N)N)CC(N)=O)C(C)C (Ac-LLLLRVK-X2)	5.95	6.40	< 5	<50	3.62	3.57	5.6	–	–
CCCC[C@H](NC(=O)[C@H](CC(C)C)NC(=O)[C@H](CC(C)C)NC(C)=O)C(=O)N[C@@H](CCCC)C(=O)N[C@@H](CCCN=C(N)N)C(=O)N[C@H](C(=O)N[C@@H](CCCCN)C(=O)N[C@@H](CCCN=C(N)N)C(N)=O)C(C)C (Ac-LL[Nle][Nle]RVKR-NH2)	5.68	6.46	–	–	–	–	–	–	–
CCCC[C@H](NC(=O)[C@H](CC(C)C)NC(C)=O)C(=O)N[C@@H](CC(C)C)C(=O)N[C@@H](CC(C)C)C(=O)N[C@@H](CCCNC(=N)N)C(=O)N[C@H](C(=O)N[C@@H](CCCCN)C(=O)N[C@@H](CCCNC(=N)N)C(N)=O)C(C)C (Ac-L[Nle]LLRVKR-NH2)	6.01	7.41	–	–	–	–	–	–	–
CCCC[C@H](NC(=O)[C@H](CC(C)C)NC(C)=O)C(=O)N[C@@H](CCCC)C(=O)N[C@@H](CC(C)C)C(=O)N[C@@H](CCCN=C(N)N)C(=O)N[C@H](C(=O)N[C@@H](CCCCN)C(=O)N[C@@H](CCCN=C(N)N)C(N)=O)C(C)C (Ac-L[Nle][Nle]LRVKR-NH2)	5.64	6.77	–	–	–	–	–	–	–
CC(=O)N[C@@H](CC(C)C)C(=O)N[C@@H](CC(C)C)C(=O)N[C@@H](CC(C)C)C(=O)N[C@@H](CC(C)C)C(=O)N[C@@H](CCCNC(=N)N)C(=O)N[C@H](C(=O)N[C@@H](CCCCN)C(=O)N[C@@H](Cc1ccc(NC(=N)N)cc1)C(N)=O)C(C)C (Ac-LLLLRVK[Phe(4-guanidino)]-NH2)	4.96	6.02	–	–	–	–	–	–	–
CCCC[C@H](NC(C)=O)C(=O)N[C@@H](CCCC)C(=O)N[C@@H](CC(C)C)C(=O)N[C@@H](CCCC)C(=O)N[C@@H](CCCN=C(N)N)C(=O)N[C@H](C(=O)N[C@@H](CCCCN)C(=O)N[C@@H](CCCN=C(N)N)C(N)=O)C(C)C	5.97	7.22	–	–	–	–	–	–	–
CCCC[C@H](NC(=O)[C@H](CC(C)C)NC(=O)[C@H](CC(C)C)NC(=O)[C@H](CC(C)C)NC(C)=O)C(=O)N[C@@H](CCCN=C(N)N)C(=O)N[C@H](C(=O)N[C@@H](CCCCN)C(=O)N[C@@H](CCCN=C(N)N)C(N)=O)C(C)C (Ac-LLL[Nle]RVKR-NH2)	6.25	7.57	< 5	–	–	–	–	–	–
CCCC[C@H](NC(C)=O)C(=O)N[C@@H](CC(C)C)C(=O)N[C@@H](CC(C)C)C(=O)N[C@@H](CC(C)C)C(=O)N[C@@H](CCCNC(=N)N)C(=O)N[C@H](C(=O)N[C@@H](CCCCN)C(=O)N[C@@H](CCCNC(=N)N)C(N)=O)C(C)C	6.19	7.68	< 5	<50	3.74	3.82	–	–	–
CC(=O)N[C@@H](CC(C)C)C(=O)N[C@@H](CC(C)C)C(=O)N[C@@H](CC(C)C)C(=O)N[C@H](CC(C)C)C(=O)N[C@@H](CCCNC(=N)N)C(=O)N[C@H](C(=O)N[C@@H](CCCCN)C(=O)N[C@@H](CCCNC(=N)N)C(N)=O)C(C)C	5.02	4.85	–	–	–	–	–	–	–
CCCC[C@H](NC(C)=O)C(=O)N[C@@H](CC(C)C)C(=O)N[C@@H](CC(C)C)C(=O)N[C@@H](CCCC)C(=O)N[C@@H](CCCNC(=N)N)C(=O)N[C@H](C(=O)N[C@@H](CCCCN)C(=O)N[C@@H](CCCNC(=N)N)C(N)=O)C(C)C	6.17	7.85	< 5	<50	4.05	4.40	–	Unstable	–
CC(=O)N[C@@H](CC(C)C)C(=O)N[C@@H](CC(C)C)C(=O)N[C@H](CC(C)C)C(=O)N[C@@H](CC(C)C)C(=O)N[C@@H](CCCNC(=N)N)C(=O)N[C@H](C(=O)N[C@@H](CCCCN)C(=O)N[C@@H](CCCNC(=N)N)C(N)=O)C(C)C	6.01	5.20	< 5	<50	3.89	3.72	–	–	–
CC(=O)N[C@@H](CC(C)C)C(=O)N[C@@H](CC(C)C)C(=O)N[C@@H](CC(C)C)C(=O)N[C@@H](CC(C)C)C(=O)N[C@@H](CCCNC(=N)N)C(=O)N[C@H](C(=O)N[C@@H](CCCCN)C(=O)NCc1ccc(C(=N)N)cc1)C(C)C (Ac-LLLLRVK-{NH(4-amidinobenzyl)})	–	–	–	–	4.40	4.60	–	–	3.82
CCCC[C@H](NC(=O)[C@H](CC(C)C)NC(=O)[C@H](CC(C)C)NC(=O)[C@H](CC(C)C)NC(C)=O)C(=O)N[C@@H](CCCNC(=N)N)C(=O)N[C@H](C(=O)N[C@@H](CCCCN)C(=O)N[C@@H](CCCNC(=N)N)C(N)=O)C(C)C (Ac-LLL[Nle]RVKR-NH2)	–	–	–	<50	3.66	3.96	–	–	–
CCCC[C@H](NC(C)=O)C(=O)N[C@@H](CCCC)C(=O)N[C@@H](CC(C)C)C(=O)N[C@@H](CC(C)C)C(=O)N[C@@H](CCCN=C(N)N)C(=O)N[C@H](C(=O)N[C@@H](CCCCN)C(=O)N[C@@H](CCCN=C(N)N)C(N)=O)C(C)C	6.02	7.24	–	–	–	–	–	–	–
CCCC[C@H](NC(C)=O)C(=O)N[C@@H](CCCC)C(=O)N[C@@H](CCCC)C(=O)N[C@@H](CCCC)C(=O)N[C@@H](CCCNC(=N)N)C(=O)N[C@H](C(=O)N[C@@H](CCCCN)C(=O)N[C@@H](CCCNC(=N)N)C(N)=O)C(C)C	5.59	6.30	–	–	–	–	–	–	–
